Published values of several laboratories.
Lines come from different studies, so protocols differ.
Melanocortin receptor 4: Melanocortin receptor 4 (Mus musculus, UniProt P56450)
Tspo: Translocator protein (Tspo, Rattus norvegicus, UniProt P16257)
GLP2R: Glucagon-like peptide 2 receptor (GLP2R, Homo sapiens, UniProt O95838)

`O=C(O)CC(=O)C(=O)O` gave a Kd of 642 µM (L-lactate dehydrogenase A chain (LDHA, Homo sapiens, UniProt P00338); binding, fluorescence).
With `N=C(N)NCCC[C@H](NC(=O)[C@@H](N)CC(=O)O)C(=O)N[C@@H](Cc1ccccc1)C(=O)NCC(=O)O` the EC50 was greater than 100 µM (Melanocortin receptor 4; reporter gene, agonist).
`O[C@@H]1[C@H](O)[C@@H]2C[C@@H]2[C@H]1n1cnc2c(NCCc3ccccc3)nc(C#Cc3ccccc3)nc21` has a Ki of greater than 10 µM (Tspo; ligand displacement, radioligand).
`CSCC[C@H](NC(=O)[C@@H](NC(=O)[C@@H](N)Cc1ccc(O)cc1)C(C)C)C(=O)NCC(=O)O` has an EC50 of greater than 100 µM (Melanocortin receptor 4; reporter gene, agonist).
`CNC(=O)[C@@]12C[C@@H]1[C@@H](n1cnc3c(NC)nc(C#Cc4ccccc4)nc31)[C@H](O)[C@@H]2O` has a Ki of greater than 10 µM (Tspo; ligand displacement, radioligand).
`N=C(N)NCCC[C@H](NC(=O)[C@H](CC(=O)O)NC(=O)[C@H](Cc1c[nH]c2ccccc12)NC(=O)[C@H](CCCNC(=N)N)NC(=O)[C@@H](N)Cc1ccccc1)C(=O)N[C@@H](Cc1ccccc1)C(=O)NCC(=O)O` has an EC50 of 47.4 µM (Melanocortin receptor 4; reporter gene, agonist).
`CNc1nc(C#Cc2ccccc2)nc2c1ncn2[C@H]1[C@H](O)[C@H](O)[C@@H]2C[C@@H]21` gave a Ki of greater than 10 µM (Tspo; ligand displacement, radioligand).
With `CC[C@H](C)[C@H](NC(=O)[C@H](CC(=O)O)NC(=O)[C@H](CO)NC(=O)[C@@H](NC(=O)[C@H](Cc1ccccc1)NC(=O)[C@@H](NC(=O)CNC(=O)[C@H](CC(=O)O)NC(=O)[C@H](C)NC(=O)[C@@H](N)Cc1c[nH]cn1)[C@@H](C)O)[C@@H](C)O)C(=O)N[C@@H](CC(N)=O)C(=O)N[C@@H](CCCCN)C(=O)N[C@H](C(=O)N[C@@H](CC(C)C)C(=O)N[C@@H](CC(=O)O)C(=O)N[C@@H](CC(=O)O)C(=O)N[C@@H](CCSC)C(=O)N[C@@H](C)C(=O)N[C@@H](C)C(=O)N[C@@H](CCCCN)C(=O)N[C@@H](CCC(=O)O)C(=O)N[C@@H](Cc1ccccc1)C(=O)N[C@@H](CC(C)C)C(=O)N[C@@H](CCCCN)C(=O)N[C@@H](Cc1c[nH]c2ccccc12)C(=O)N[C@@H](CC(C)C)C(=O)N[C@H](C(=O)N[C@@H](CC(N)=O)C(=O)N[C@H](C(=O)N[C@@H](CCCCN)C(=O)N[C@H](C(=O)N[C@H](C(=O)N[C@@H](CCC(N)=O)C(=O)O)[C@@H](C)O)C(C)C)[C@@H](C)O)[C@@H](C)CC)[C@@H](C)CC` the EC50 was 0.033 µM (GLP2R; reporter gene, agonist, luciferase).
`CSCC[C@H](NC(=O)[C@@H](NC(=O)[C@@H](N)Cc1ccc(O)cc1)C(C)C)C(=O)NCC(=O)N[C@@H](Cc1c[nH]cn1)C(=O)N[C@@H](Cc1ccccc1)C(=O)O` gave an EC50 of greater than 100 µM (Melanocortin receptor 4; reporter gene, agonist).
With `O=C(OC[C@H]1O[C@@H](OC(=O)c2cc(O)c(O)c(OC(=O)c3cc(O)c(O)c(O)c3)c2)[C@H](OC(=O)c2cc(O)c(O)c(OC(=O)c3cc(O)c(O)c(O)c3)c2)[C@@H](OC(=O)c2cc(O)c(O)c(OC(=O)c3cc(O)c(O)c(O)c3)c2)[C@@H]1OC(=O)c1cc(O)c(O)c(OC(=O)c2cc(O)c(O)c(O)c2)c1)c1cc(O)c(O)c(OC(=O)c2cc(O)c(O)c(O)c2)c1` the Kd was 1.1 µM (Replicase polyprotein 1ab, main protease (rep, Severe acute respiratory syndrome coronavirus 2, UniProt P0DTD1); binding, SPR).
`CNc1nc(C#Cc2ccc(Cl)s2)nc2c1ncn2[C@H]1[C@H](O)[C@H](O)[C@]2(C(=O)OCCc3ccccc3)C[C@H]12` gave a Ki of greater than 10 µM (Tspo; ligand displacement, radioligand).
For `CCn1ncc2c1-c1cnc(N)c(c1)O[C@H](C)c1cc(F)ccc1-c1nn(C)nc1C2`, the IC50 was 0.144 µM (High affinity nerve growth factor receptor (NTRK1, Homo sapiens, UniProt P04629); enzyme activity, inhibitor, radiometric).
`N#Cc1ccc(COc2cccc(C3CCN(Cc4nc5ccc(C(=O)O)cc5n4C[C@@H]4CCO4)CC3)n2)c(F)c1` has an EC50 of greater than 20 µM (GLP2R; cAMP, agonist).
With `CNc1nc(C#Cc2ccc(Cl)s2)nc2c1ncn2[C@H]1[C@H](O)[C@H](O)[C@]2(C(=O)O)C[C@H]12` the Ki was greater than 10 µM (Tspo; ligand displacement, radioligand).
For `CC[C@H](C)[C@H](NC(=O)[C@H](Cc1ccccc1)NC(=O)[C@H](CCC(=O)O)NC(=O)[C@H](CCCCN)NC(=O)[C@H](C)NC(=O)[C@H](C)NC(=O)[C@H](CCC(N)=O)NC(=O)CNC(=O)[C@H](CCC(=O)O)NC(=O)[C@H](CC(C)C)NC(=O)[C@H](Cc1ccc(O)cc1)NC(=O)[C@H](CO)NC(=O)[C@H](CO)NC(=O)[C@@H](NC(=O)[C@H](CC(=O)O)NC(=O)[C@H](CO)NC(=O)[C@@H](NC(=O)[C@H](Cc1ccccc1)NC(=O)[C@@H](NC(=O)CNC(=O)[C@H](CCC(=O)O)NC(=O)[C@H](C)NC(=O)[C@@H](N)Cc1c[nH]cn1)[C@@H](C)O)[C@@H](C)O)C(C)C)C(=O)N[C@@H](C)C(=O)N[C@@H](Cc1c[nH]c2ccccc12)C(=O)N[C@@H](CC(C)C)C(=O)N[C@H](C(=O)N[C@@H](CCCCN)C(=O)NCC(=O)N[C@@H](CCCN=C(N)N)C(=O)NCC(=O)O)C(C)C`, the EC50 was greater than 1 µM (GLP2R; reporter gene, agonist, luciferase).
